Activity calls are given as the source filed them. The rule behind the calls is not given here.
Assays:
[1] = AUC in Sprague-Dawley rat at 10 mg/kg, po by LC-MS analysis; format: ADME, organism-based; settings: in vivo
[2] = tested on: HT-29; test: Antitumor activity against human HT-29 cells xenografted in nu/nu mouse assessed as tumor growth inhibition at 45 mg/kg, po administered for 3 days and measured after 1 day relative to control; format: functional; settings: HT-29, 72 h, time 3 day, read-out: TGI
[3] = target: Insulin receptor (Homo sapiens, UniProt P06213); test: Inhibition of N-terminal His6-tagged recombinant human IR (1005 to 1310 residues) expressed in baculovirus infected Sf21 cells assessed as residual activity at 1 uM relative to control
[4] = tested on: U2OS; test: Induction of cell death in human U2OS cells assessed as reduced cell number at 1 uM by time lapse microscopy analysis; format: functional, cell-based; settings: time lower […], time upper 48.0 hrs, TDE = time-dependent effect
[5] = Cmax in Beagle dog at 5 mg/kg, po by LC-MS analysis; format: ADME, organism-based, Canis lupus familiaris; settings: in vivo
[6] = tested on: T98G; test: Antiproliferative activity against human T98G cells assessed as inhibition of cell growth incubated for 72 hrs by cell-titer glo assay; format: functional, cell-based
[7] = target: BDNF/NT-3 growth factors receptor (Homo sapiens) (UniProt Q16620); test: Inhibition of N-terminal His6 tagged recombinant human TrkB (455 to end residues) expressed in baculovirus infected Sf21 cells assessed as residual activity at 0.1 uM relative to control
[8] = target: Mitogen-activated protein kinase 11 (Homo sapiens) (UniProt Q15759); test: Inhibition of N-terminal GST fusion protein corresponding to full-length human SAPK2b expressed in E. coli assessed as residual activity at 0.1 uM relative to control
[9] = tested on: LCLC-97TM1; test: Antiproliferative activity against human LCLC-97TM1 cells assessed as inhibition of cell growth incubated for 72 hrs by cell-titer glo assay; format: functional, cell-based; settings: LCLC-97TM1, 72 h
Outline: (§1)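 Cells seeded at 10,000–30,000/cm² (adherent) or 100,000/mL (nonadherent) in medium with 10% fetal calf serum; after 24 h, treated in duplicate with serial dilutions for 72 h. Viable cell number read by CellTiter-Glo luminescence; IC50 from sigmoidal fit; at least two independent experiments.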

[10] = target: Testis-specific serine/threonine-protein kinase 1 (Homo sapiens) (UniProt Q9BXA7); test: Inhibition of 6His-tagged recombinant human full length TSSK1 expressed in baculovirus infected Sf21 cells assessed as residual activity at 0.1 uM relative to control
[11] = tested on: A2780; test: Induction of cell cycle arrest in human A2780 cells assessed as accumulation of cells in G2/M phase by measuring CDK1 phosphorylation on Tyr15 incubated for 24 hrs by Western blotting analysis; format: functional, cell-based; settings: dose 0.02-0.2 µmol/L
Outline: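 A2780 ovarian carcinoma cells treated 24 h with a range of concentrations, with DMSO and nocodazole controls. 20 µg protein extract separated by SDS-PAGE and immunoblotted with chemiluminescent detection. Probed for total and phospho-Thr210 PLK1, phospho-Ser10 histone H3, phospho-Thr199 NPM and phospho-Tyr15 CDK1. Total NPM, tubulin and total CDK1 served as loading controls.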

[12] = target: Tyrosine-protein kinase Mer (Homo sapiens) (UniProt Q12866); test: Inhibition of N-terminal GST-tagged recombinant human Mer (557 to 882 residues) expressed in baculovirus infected Sf21 cells assessed as residual activity at 1 uM relative to control
[13] = tested on: LN-229; test: Antiproliferative activity against human LN-229 cells assessed as inhibition of cell growth incubated for 72 hrs by cell-titer glo assay; format: functional, cell-based; settings: LN-229, 72 h; outline: as §1
[14] = tested on: A2780; test: Induction of mitosis in human A2780 cells xenografted in nu/nu mouse assessed as decreased Histone H3 phosphorylation on Ser10 at 60 mg/kg, po administered for 12 to 24 hrs by immunohistochemistry analysis; format: functional, organism-based; settings: time lower […], time upper 24.0 hrs
[15] = tested on: BT-549; test: Antiproliferative activity against human BT-549 cells assessed as inhibition of cell growth incubated for 72 hrs by cell-titer glo assay; format: functional, cell-based; settings: BT-549, 72 h
Outline: (§2)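 Cells seeded 10,000–30,000/cm² (adherent) or 100,000/mL (suspension) in medium with 10% fetal calf serum; after 24 h treated in duplicate with serial dilutions for 72 h. Viable cells read by CellTiter-Glo luminescence; IC50 from sigmoidal fit; at least two independent experiments.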

[16] = target: Tyrosine-protein kinase BTK (Homo sapiens) (UniProt Q06187); test: Inhibition of N-terminal His6-tagged recombinant full-length human BTK expressed in baculovirus infected Sf21 cells assessed as residual activity at 1 uM relative to control
[17] = target: Cyclin-dependent kinase 4/cyclin D1 (Homo sapiens, UniProt P11802); test: Inhibition of CDK4/CycD1 (unknown origin) in presence of [gamma-33P]ATP; format: protein-complex assay
[18] = target: Ribosomal protein S6 kinase alpha-3 (Homo sapiens) (UniProt P51812); test: Inhibition of N-terminal His6 tagged recombinant human full-length Rsk2 expressed in baculovirus infected Sf21 cells assessed as residual activity at 1 uM relative to control
[19] = tested on: SF-268; test: Antiproliferative activity against human SF-268 cells assessed as inhibition of cell growth incubated for 72 hrs by cell-titer glo assay; format: functional, cell-based; settings: SF-268, 72 h
Outline: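 Cells from ATCC or ECACC, kept in supplier-recommended medium with 1% penicillin-streptomycin at 37°C, 5% CO₂. Seeded at 10,000–30,000/cm² (adherent) or 100,000/mL (nonadherent) in medium with 10% fetal calf serum. Dosed after 24 h in duplicate with serial dilutions. Viable cells read by CellTiter-Glo 72 h later. IC50 from sigmoidal fit. At least two independent experiments.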

[20] = target: Serine/threonine-protein kinase Nek3 (Homo sapiens) (UniProt P51956); test: Inhibition of N-terminal 6His-tagged recombinant full length human NEK3 expressed in baculovirus infected Sf21 cells assessed as residual activity at 0.1 uM relative to control
[21] = tested on: COLO-741; test: Antiproliferative activity against human COLO-741 cells assessed as inhibition of cell growth incubated for 72 hrs by cell-titer glo assay; format: functional, cell-based; settings: COLO-741, 72 h; outline: as §2
[22] = tested on: BT-20; test: Antiproliferative activity against human BT-20 cells assessed as inhibition of cell growth incubated for 72 hrs by cell-titer glo assay; format: functional, cell-based; settings: BT-20, 72 h; outline: as §2
[23] = tested on: HL-60; test: Antiproliferative activity against human HL-60 cells assessed as inhibition of cell growth incubated for 72 hrs by cell-titer glo assay; format: functional, cell-based; settings: HL-60, 72 h; outline: as §1
[24] = tested on: HCT-116; test: Antitumor activity against human HCT-116 cells xenografted in nu/nu mouse assessed as tumor growth inhibition at 60 mg/kg administered for 10 days relative to control; format: functional; settings: HCT-116, 240 h, time 10 day, read-out: TGI
[25] = tested on: DU-4475; test: Antiproliferative activity against human DU-4475 cells assessed as inhibition of cell growth incubated for 72 hrs by cell-titer glo assay; format: functional, cell-based; settings: DU-4475, 72 h; outline: as §2
[26] = tested on: EKVX; test: Antiproliferative activity against human EKVX cells assessed as inhibition of cell growth incubated for 72 hrs by cell-titer glo assay; format: functional, cell-based; outline: as §2

Chain of Mitogen-activated protein kinase 11 (Homo sapiens) (Q15759 whole entry, the tested form may be a part): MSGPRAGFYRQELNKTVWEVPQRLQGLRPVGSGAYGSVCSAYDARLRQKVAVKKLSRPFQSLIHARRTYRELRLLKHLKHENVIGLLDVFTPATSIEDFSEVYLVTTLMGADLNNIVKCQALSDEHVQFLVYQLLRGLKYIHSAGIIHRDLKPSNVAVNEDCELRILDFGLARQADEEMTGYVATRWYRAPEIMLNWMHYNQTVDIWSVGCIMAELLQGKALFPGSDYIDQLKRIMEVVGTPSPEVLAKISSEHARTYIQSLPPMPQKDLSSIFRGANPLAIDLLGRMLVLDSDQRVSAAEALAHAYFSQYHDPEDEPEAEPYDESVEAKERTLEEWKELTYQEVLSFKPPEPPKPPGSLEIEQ
Chain of BDNF/NT-3 growth factors receptor (Homo sapiens) (Q16620 32-822 limits assumed): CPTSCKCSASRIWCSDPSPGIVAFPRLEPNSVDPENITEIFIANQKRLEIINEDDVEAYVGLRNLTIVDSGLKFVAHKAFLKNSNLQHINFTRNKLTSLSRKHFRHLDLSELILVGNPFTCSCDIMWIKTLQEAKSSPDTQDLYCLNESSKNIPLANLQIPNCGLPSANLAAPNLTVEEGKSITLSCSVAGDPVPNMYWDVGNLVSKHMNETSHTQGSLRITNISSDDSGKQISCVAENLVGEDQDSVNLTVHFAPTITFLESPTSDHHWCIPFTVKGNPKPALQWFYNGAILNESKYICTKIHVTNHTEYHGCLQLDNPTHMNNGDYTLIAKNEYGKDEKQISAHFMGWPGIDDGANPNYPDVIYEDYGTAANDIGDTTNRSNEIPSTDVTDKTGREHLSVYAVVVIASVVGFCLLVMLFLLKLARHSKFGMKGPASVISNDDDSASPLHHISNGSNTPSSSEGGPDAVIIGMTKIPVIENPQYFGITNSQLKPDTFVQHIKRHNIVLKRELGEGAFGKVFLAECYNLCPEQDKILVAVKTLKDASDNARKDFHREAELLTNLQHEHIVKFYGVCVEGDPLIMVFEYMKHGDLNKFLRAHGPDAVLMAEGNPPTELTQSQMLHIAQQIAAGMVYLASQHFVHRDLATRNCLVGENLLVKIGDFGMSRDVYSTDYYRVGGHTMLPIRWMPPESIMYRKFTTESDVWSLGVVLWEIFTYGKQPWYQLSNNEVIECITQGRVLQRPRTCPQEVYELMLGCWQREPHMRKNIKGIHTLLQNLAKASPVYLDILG
Chain of Tyrosine-protein kinase BTK (Homo sapiens) (Q06187 whole entry): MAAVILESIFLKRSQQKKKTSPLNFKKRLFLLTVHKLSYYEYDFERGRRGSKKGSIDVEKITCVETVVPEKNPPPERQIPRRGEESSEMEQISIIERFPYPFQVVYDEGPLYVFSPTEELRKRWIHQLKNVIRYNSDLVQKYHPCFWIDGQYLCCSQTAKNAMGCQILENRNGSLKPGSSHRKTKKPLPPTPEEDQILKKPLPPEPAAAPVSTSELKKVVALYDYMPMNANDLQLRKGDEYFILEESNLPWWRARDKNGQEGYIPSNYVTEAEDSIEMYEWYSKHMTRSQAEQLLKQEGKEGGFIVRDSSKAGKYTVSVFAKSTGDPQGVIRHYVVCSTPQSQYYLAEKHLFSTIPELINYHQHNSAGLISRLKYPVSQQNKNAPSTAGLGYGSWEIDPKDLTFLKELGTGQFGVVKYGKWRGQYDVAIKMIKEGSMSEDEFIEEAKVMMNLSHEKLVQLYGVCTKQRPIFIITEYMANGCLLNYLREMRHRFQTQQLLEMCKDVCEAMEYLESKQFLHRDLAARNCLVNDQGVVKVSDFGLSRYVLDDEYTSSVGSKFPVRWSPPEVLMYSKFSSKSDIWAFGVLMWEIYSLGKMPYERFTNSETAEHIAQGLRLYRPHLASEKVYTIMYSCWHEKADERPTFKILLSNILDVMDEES
Chain of Cyclin-dependent kinase 4/cyclin D1 (P11802 whole entry): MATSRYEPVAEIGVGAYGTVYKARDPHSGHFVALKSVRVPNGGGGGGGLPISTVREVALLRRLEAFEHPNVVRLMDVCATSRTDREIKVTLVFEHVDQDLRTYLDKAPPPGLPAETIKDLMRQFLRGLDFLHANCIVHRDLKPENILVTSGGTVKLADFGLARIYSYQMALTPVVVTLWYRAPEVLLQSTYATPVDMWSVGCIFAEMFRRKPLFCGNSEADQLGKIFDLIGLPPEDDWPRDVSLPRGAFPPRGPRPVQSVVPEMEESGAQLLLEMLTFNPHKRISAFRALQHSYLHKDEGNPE
Chain of Cyclin-dependent kinase 4/cyclin D1 (P24385 whole entry, further chain): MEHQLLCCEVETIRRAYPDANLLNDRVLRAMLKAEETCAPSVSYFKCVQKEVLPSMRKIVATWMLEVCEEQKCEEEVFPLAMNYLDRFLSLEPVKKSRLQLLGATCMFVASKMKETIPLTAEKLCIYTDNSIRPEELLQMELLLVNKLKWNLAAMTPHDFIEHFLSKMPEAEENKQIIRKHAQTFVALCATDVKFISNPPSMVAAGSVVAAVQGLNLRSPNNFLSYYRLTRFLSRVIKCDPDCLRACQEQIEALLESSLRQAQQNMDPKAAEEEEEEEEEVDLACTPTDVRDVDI
Chain of Testis-specific serine/threonine-protein kinase 1 (Homo sapiens) (Q9BXA7 whole entry): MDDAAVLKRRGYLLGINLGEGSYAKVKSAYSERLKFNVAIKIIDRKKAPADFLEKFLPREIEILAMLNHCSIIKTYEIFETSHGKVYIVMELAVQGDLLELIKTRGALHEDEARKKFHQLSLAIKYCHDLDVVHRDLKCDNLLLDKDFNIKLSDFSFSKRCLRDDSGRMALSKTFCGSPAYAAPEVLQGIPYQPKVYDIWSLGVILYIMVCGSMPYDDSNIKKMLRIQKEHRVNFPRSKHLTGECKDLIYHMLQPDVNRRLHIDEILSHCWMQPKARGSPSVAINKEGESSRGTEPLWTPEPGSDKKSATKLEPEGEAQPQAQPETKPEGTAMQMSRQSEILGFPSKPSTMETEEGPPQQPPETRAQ
Chain of Insulin receptor (P06213 28-758 limits assumed): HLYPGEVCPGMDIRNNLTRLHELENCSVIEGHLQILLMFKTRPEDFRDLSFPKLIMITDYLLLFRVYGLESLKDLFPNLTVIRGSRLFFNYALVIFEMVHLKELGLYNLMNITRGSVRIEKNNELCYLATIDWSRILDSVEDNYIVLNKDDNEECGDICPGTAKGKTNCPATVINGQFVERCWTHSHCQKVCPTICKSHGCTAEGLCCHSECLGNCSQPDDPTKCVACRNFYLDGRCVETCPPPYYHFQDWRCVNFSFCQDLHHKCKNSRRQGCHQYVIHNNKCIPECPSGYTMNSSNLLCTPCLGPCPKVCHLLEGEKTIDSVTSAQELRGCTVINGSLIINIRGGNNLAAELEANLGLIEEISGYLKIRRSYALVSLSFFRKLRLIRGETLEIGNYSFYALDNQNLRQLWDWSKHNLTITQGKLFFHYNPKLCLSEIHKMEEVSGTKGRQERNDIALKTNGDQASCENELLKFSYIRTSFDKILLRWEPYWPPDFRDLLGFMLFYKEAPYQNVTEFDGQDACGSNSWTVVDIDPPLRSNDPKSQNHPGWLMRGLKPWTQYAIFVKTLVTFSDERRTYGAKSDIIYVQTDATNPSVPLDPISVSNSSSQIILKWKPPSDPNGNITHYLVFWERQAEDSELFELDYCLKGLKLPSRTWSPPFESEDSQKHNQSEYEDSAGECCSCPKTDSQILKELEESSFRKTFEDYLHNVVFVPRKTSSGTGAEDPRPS
Chain of Insulin receptor (P06213 763-1382 limits assumed): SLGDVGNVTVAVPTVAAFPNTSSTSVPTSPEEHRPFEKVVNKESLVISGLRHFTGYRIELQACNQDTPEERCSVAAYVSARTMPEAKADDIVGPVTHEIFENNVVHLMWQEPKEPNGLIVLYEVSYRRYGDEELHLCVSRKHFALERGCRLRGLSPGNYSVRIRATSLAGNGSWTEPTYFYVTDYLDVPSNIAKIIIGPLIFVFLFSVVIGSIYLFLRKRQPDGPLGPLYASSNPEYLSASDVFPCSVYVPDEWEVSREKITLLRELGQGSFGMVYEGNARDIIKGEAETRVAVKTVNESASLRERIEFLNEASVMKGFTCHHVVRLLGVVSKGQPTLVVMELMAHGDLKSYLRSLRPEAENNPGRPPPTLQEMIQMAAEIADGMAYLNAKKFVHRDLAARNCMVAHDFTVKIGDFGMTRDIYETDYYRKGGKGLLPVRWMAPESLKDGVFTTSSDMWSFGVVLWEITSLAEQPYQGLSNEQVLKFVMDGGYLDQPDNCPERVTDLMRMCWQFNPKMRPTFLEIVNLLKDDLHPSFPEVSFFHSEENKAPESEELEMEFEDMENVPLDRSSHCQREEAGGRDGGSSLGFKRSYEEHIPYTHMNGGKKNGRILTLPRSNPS
Chain of Ribosomal protein S6 kinase alpha-3 (Homo sapiens) (P51812 whole entry): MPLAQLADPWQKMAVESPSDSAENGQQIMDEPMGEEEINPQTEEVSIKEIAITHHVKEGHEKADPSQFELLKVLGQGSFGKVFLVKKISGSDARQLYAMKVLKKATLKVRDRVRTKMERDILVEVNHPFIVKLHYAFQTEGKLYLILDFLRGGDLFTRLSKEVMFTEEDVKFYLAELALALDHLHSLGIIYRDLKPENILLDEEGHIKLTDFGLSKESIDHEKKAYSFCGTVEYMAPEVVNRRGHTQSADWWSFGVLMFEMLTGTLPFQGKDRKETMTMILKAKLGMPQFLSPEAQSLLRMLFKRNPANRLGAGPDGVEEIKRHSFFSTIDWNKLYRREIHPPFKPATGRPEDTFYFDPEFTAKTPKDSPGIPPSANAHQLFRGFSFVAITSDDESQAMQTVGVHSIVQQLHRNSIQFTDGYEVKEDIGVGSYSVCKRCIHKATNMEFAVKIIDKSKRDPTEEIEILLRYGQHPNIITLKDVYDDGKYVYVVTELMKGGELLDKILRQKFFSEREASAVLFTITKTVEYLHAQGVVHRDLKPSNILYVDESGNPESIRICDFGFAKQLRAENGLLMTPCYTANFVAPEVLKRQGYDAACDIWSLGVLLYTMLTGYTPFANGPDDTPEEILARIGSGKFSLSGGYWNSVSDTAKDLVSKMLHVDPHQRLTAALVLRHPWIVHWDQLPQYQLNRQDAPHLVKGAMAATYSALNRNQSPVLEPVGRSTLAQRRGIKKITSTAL

Question: Which AUC [1] does the source give for `CN1CCN(c2ccc(OC(F)(F)F)c(Nc3ncc4c(n3)-c3c(c(C(N)=O)nn3CCO)CC4)c2)CC1` [ONVANSERTIB] here?
Answer: Its AUC is 46.4 µM·h.

Question: And the inhibition in vivo at 45 mg/kg [2]?
Answer: Its inhibition in vivo at 45 mg/kg is 72%.

Question: And the Activity [3]?
Answer: The Activity was 90%.

Question: And the Activity [4]?
Answer: Its Activity is “Tde”.

Question: And the Cmax [5]?
Answer: The Cmax was 1200 nM.

Question: And the IC50 [6]?
Answer: Its IC50 is 228 nM.

Question: What about the Activity [7] of the same molecule?
Answer: The Activity was 145%.

Question: What about the Activity [8] of the same molecule?
Answer: Its Activity is 152%.

Question: What about the IC50 [9] of the same molecule?
Answer: The IC50 was 32 nM.

Question: What about the Activity [10] of the same molecule?
Answer: Its Activity is 67%.

Question: And the Activity [11]?
Answer: The Activity was “Dose-Dependent Effect”.

Question: And the Activity [12]?
Answer: The Activity was 64%.

Question: What about the IC50 [13] of the same molecule?
Answer: Its IC50 is 62 nM.

Question: And the Activity [14]?
Answer: The Activity was “Active”.

Question: And the IC50 [15]?
Answer: Its IC50 is 49 nM.

Question: And the Activity [16]?
Answer: Its Activity is 84%.

Question: What about the IC50 [17] of the same molecule?
Answer: The IC50 was > 10000 nM.

Question: What about the Activity [18] of the same molecule?
Answer: The Activity was 89%.

Question: And the IC50 [19]?
Answer: The IC50 was 90 nM.

Question: And the Activity [20]?
Answer: Its Activity is 127%.

Question: And the IC50 [21]?
Answer: The IC50 was 108 nM.

Question: What about the IC50 [22] of the same molecule?
Answer: Its IC50 is 93 nM.

Question: What about the IC50 [23] of the same molecule?
Answer: The IC50 was 73 nM.

Question: What about the inhibition in vivo at 60 mg/kg [24] of the same molecule?
Answer: Its inhibition in vivo at 60 mg/kg is 89%.

Question: And the IC50 [25]?
Answer: The IC50 was 47 nM.

Question: What about the IC50 [26] of the same molecule?
Answer: Its IC50 is 196 nM.

Reference: ChEMBL document CHEMBL5678806, “NMS-P937, an orally available, specific small-molecule polo-like kinase 1 inhibitor with antitumor activity in solid and hematologic malignancies” (Mol Cancer Ther, 2012)
